Measurements from article PMC7001660 (Molecular cell, 2019).

Tested on: M2 anti-FLAG antibody
Assay: Prot-MaP on-chip limit of detection
Format: binding, mouse
Conditions: for fluorescence signal relative to WT: quantified fluorescence medians across M2 concentrations, Fig. 2B
Summary of the method: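 Run at 25°C: M2 at 1, 3.2, 10, 32, 100nM (45 min each), each followed by wash and 35nM Alexa555 anti-mouse secondary (37 min). Zero-primary secondary gives baseline. Per-variant cluster medians used; threshold 3σ above negative-set mean; LoD by inter/extrapolation.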

Row | Sequence | fluorescence signal relative to WT | fold lower LoD than WT (LoD of WT FLAG (DYKDDDDK) relative to variant) [fold]
1 | DYKDDDDKGDYKDHD [2xFLAG, reference compound] | much higher signal than WT | 
2 | DYKDEDLL [superFLAG] | much higher signal than WT | 7.9
